This note sets out measurements from ChEMBL document CHEMBL4184306 (Bioorg Med Chem Lett, 2018).

SMILES strings stand for the structures. Values after ≈ are worked out from the molar mass of the structure shown.

Series [1] can be described thus: Aqueous solubility of the compound in phosphate buffer at pH 7.4 measured after 24 hrs by HPLC method. It is filed as physicochemical. In outline: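 Measured in phosphate buffer at pH 7.4 and 37 °C, with the dissolved compound quantified by high-performance liquid chromatography.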
The subject of series [2] is A2780. The series can be described thus: Growth inhibition of human A2780 cells after 72 hrs by SRB assay. The series is classed as functional, cell-based. The conditions noted are these: A2780, 72 h.
Series [3] in a line: Growth inhibition of human A2780cis cells after 72 hrs by SRB assay. It is filed as functional, cell-based.
In series [4] the test system is OVCAR-8. The series can be described thus: Growth inhibition of human OVCAR8 cells after 72 hrs by SRB assay. It is filed as functional, cell-based. To be noted: OVCAR-8, 72 h.
The nature of series [5]: Growth inhibition of SV-40 immortalized human ovarian epithelial cells after 72 hrs by SRB assay.
For series [6], the system named is A2780 (human). The series can be described thus: Selectivity index, ratio of IC50 for SV-40 immortalized human ovarian epithelial cells to IC50 for human A2780 cells.
Series [7] has as its system Plasmodium falciparum. The series can be described thus: Antiplasmodial activity against Plasmodium falciparum Dd2 by SYBR Green I fluorescence assay. The series is classed as functional, organism-based.
A short description of series [8]: Growth inhibition of SV-40 immortalized human ovarian epithelial cells after 48 hrs by MTT assay.
The subject of series [9] is A2780. The series can be described thus: Growth inhibition of human A2780 cells after 48 hrs by MTT assay. The series is classed as functional, cell-based. The conditions noted are these: A2780, 48 h.
Series [10] can be described thus: Growth inhibition of human A2780cis cells after 72 hrs by MTT assay. The series is classed as functional, cell-based.
Series [11] deals with Plasmodium falciparum. The series can be described thus: Antiplasmodial activity against chloroquine sensitive Plasmodium falciparum FCR-3/Gambia assessed as [3H]hypoxanthine incorporation after 72 hrs. The series is classed as functional, organism-based.
The subject of series [12] is Plasmodium falciparum. The series can be described thus: Antiplasmodial activity against chloroquine and artemisinin sensitive Plasmodium falciparum FCR-3/Gambia after 72 hrs. It is filed as functional, organism-based.

In series [1], `CC1=CC(=O)C=C(C)C1=O` registered a solubility at 24 h of 5040 µg/mL (≈ 37 mM). Besides, the IC50 worked out at 3.2 µM in series [2]; 2.9 µM in series [3]; 5.2 µM in series [4]; 5.3 µM in [5]; 10.4 µM in series [7]. In addition, in series [6], the selectivity ratio was determined as 1.7.
For `CC(C)(C)C1=CC(=O)C=CC1=O`, the IC50 in [2] was determined as 5.7 µM; in series [3], 4.9 µM; in series [4] it was 10 µM; in series [5], 10.3 µM; in series [7], 15.6 µM. Also, in series [6], the selectivity ratio came to 1.8.
On to `CC1=CC(=O)C(C(C)(C)C)=CC1=O`, for which the IC50 in series [2] worked out at 7.5 µM; in [3], 7.9 µM; in [4], 13.5 µM; in series [5], 55.8 µM; in [7], 19.7 µM. Also, the selectivity ratio in series [6] turned out to be 7.5.
Take `CC1=C(N)C(=O)C(C(C)C)=CC1=O`: the IC50 in series [2] worked out at 19.9 µM; in series [3] it was 19.3 µM; in series [4], 35.1 µM; in series [5], 139 µM; in series [7] it was 19.3 µM. Further, the selectivity ratio in series [6] was 7.1.
On to `CC(C)(C)C1=CC(=O)C=C(C(C)(C)C)C1=O`, for which the IC50 was found to be 24.6 µM in series [2]; 31.1 µM in series [3]; 37.4 µM in series [4]; 51.5 µM in series [5]; 29.5 µM in series [7].
With `CC(C)(C)C1=CC(=O)C(C(C)(C)C)=CC1=O`, the IC50 was determined as 34 µM in [2]; 42.5 µM in series [3]; 51.2 µM in series [4]; 117 µM in series [5]; 4.2 µM in series [7].
As for `CC1=CC(=O)C(Nc2ccc(F)cc2)=CC1=O`, the IC50 was 15 µM in series [2]; 21.8 µM in series [3]; 32 µM in [4]; 20.2 µM in series [5]; 100 µM in [7]. In [6], the selectivity ratio amounted to 1.3.
As to `CC1=CC(=O)C(N(C)C)=CC1=O`, the solubility at 24 h in series [1] amounted to 8320 µg/mL (≈ 50.4 mM). Besides, the IC50 in series [2] is 6.2 µM; in series [3], 4.7 µM; in series [4], 5.6 µM; in [5], 7.9 µM; in series [7], 9.9 µM. Besides, the selectivity ratio in [6] is 1.7.
As for `Cc1cc(O)c(C(C)C)cc1O`, the IC50 stood at 3.1 µM in series [2]; 9.8 µM in [3]; 8.9 µM in series [4]; 14 µM in [5]; 15.9 µM in [7]. Moreover, the selectivity ratio in series [6] amounted to 4.5.
Turning to `Cc1cc(O)cc(C)c1O`, the IC50 is 3.6 µM in series [2]; 3.6 µM in [3]; 8.3 µM in [4]; 7.8 µM in series [5]; 15.4 µM in [7]. Besides, the selectivity ratio in [6] was determined as 2.1.
With `CC(C)(C)CC(C)(C)C1=CC(=O)C(C(C)(C)CC(C)(C)C)=CC1=O`, the IC50 in [2] was 44.2 µM; in [3], 51.8 µM; in series [4], 56.5 µM; in [5] it was greater than 200 µM; in series [7], 116 µM. Moreover, in series [6], the selectivity ratio was greater than 4.6.
For the compound `CNC1=C(C)C(=O)C=C(C(C)C)C1=O`, the IC50 in series [2] was 14 µM; in [3], 7.3 µM; in series [4], 12.9 µM; in [5] it was 36.8 µM; in series [7] it was 52.7 µM. Moreover, the selectivity ratio in series [6] turned out to be 5.
`Cc1c(O)c(Br)c(C(C)C)c(O)c1Br`: the IC50 in series [2] stood at 3.4 µM; in series [3], 4.8 µM; in [4], 11.6 µM; in series [5], 11 µM; in series [7], 25.6 µM. For the same compound, the selectivity ratio in series [6] was determined as 3.2.
For the compound `CCC(C)(C)C1=CC(=O)C(C(C)(C)CC)=CC1=O`, the IC50 was 36.1 µM in series [2]; 48.8 µM in [3]; 54.2 µM in series [4]; greater than 200 µM in [5]; 78.8 µM in series [7]. The selectivity ratio in [6] is greater than 5.
On to `CC1=C(Cl)C(=O)C(C(C)(C)C)=C(Cl)C1=O`, for which the IC50 in [2] is 4.5 µM; in series [3] it was 4.2 µM; in series [4], 6 µM; in [5], 3.1 µM; in series [7] it was 16.2 µM. For the same compound, the selectivity ratio in series [6] is less than 1.
For `Cc1cc(O)c(C(C)(C)C)cc1O`, the IC50 is 6.4 µM in [2]; 11.5 µM in series [3]; 12.2 µM in [4]; 85.6 µM in series [5]; 17.9 µM in [7]. Moreover, the selectivity ratio in series [6] is 13.4.
`CCNC1=C(C)C(=O)C=C(C(C)C)C1=O`: the IC50 came out at 12.6 µM in series [2]; 9.6 µM in [3]; 16 µM in series [4]; 30.3 µM in [5]; 11.1 µM in series [7]. In addition, the selectivity ratio in [6] turned out to be 3.1.
As for `CC1=C(N(C)C)C(=O)C=CC1=O`, the IC50 in series [2] came out at 16.7 µM; in [3], 20.5 µM; in [4] it was 35.6 µM; in series [5] it was 28.2 µM; in series [7] it was 191 µM. Also, the selectivity ratio in [6] came out at 1.3.
With `CC1=CC(=O)C=CC1=O` [Cresoquinone], the IC50 in series [2] is 12.1 µM; in series [3] it was 11.8 µM; in series [4], 13.4 µM; in series [5] it was 6 µM. For the same compound, the selectivity ratio in [6] is less than 1.
For `CC1=C(Br)C(=O)C(C(C)C)=C(Br)C1=O` [Dibromothymoquinone], the IC50 came to 4.9 µM in [2]; 5.3 µM in series [3]; 3.6 µM in [4]; 7.3 µM in series [5]; 30 µM in [7]. For the same compound, in [6], the selectivity ratio was found to be 1.5.
As to `Cc1cc(O)ccc1O` [METHYLHYDROQUINONE], the IC50 in series [2] stood at 5.7 µM; in series [3], 4.7 µM; in series [4], 6.2 µM; in series [5], 6.3 µM; in series [7] it was 134 µM.
For `CC(=O)O[C@H]1C(=O)[C@@]2(C)[C@H]([C@H](OC(=O)c3ccccc3)[C@]3(O)C[C@H](OC(=O)[C@H](O)[C@@H](NC(=O)c4ccccc4)c4ccccc4)C(C)=C1C3(C)C)[C@]1(OC(C)=O)CO[C@@H]1C[C@@H]2O` [PACLITAXEL], the IC50 was 0.03 µM in series [8]; 0.009 µM in series [2]; 0.05 µM in series [9]; 0.01 µM in series [4]; 0.003 to 0.004 µM in series [10]; 0.003 to 0.006 µM in series [11].
Regarding `CC1=CC(=O)C(C(C)C)=CC1=O` [THYMOQUINONE], the 50% inhibitory concentration (IC50) in series [12] was found to be 1.2 µM; in series [2], 7.9 µM; in series [3], 7.8 µM; in series [4] it was 11.6 µM; in [5] it was 17.8 µM; in series [7] it was 25 µM. The amount in solution in series [1] (solubility at 24 h) came to 468 µg/mL (≈ 2.85 mM).
